Data reported in ChEMBL document CHEMBL4145471, “New 1,5 and 2,5-disubstituted tetrazoles-dependent activity towards surface barrier of Candida albicans” (Eur J Med Chem, 2018).
Each block holds one molecule with its values, some of them ahead of it.

Assays:
Candida albicans [1] = assay: Antifungal activity against Candida albicans ATCC 90028 at 8 ug/ml after 48 hrs relative to control; format: functional
Method in brief: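 Planktonic broth microdilution per M27-A3 in MOPS-buffered RPMI 1640 (pH 7.0), final inoculum 1.8×10^3 cells/mL, compounds 0.0313–16 µg/mL from 1600 µg/mL stocks in ethanol or DMSO. Incubated at 35°C without agitation; OD405 read at 18 and 48 h. % inhibition was derived from test, sterility (no inoculum) and solvent growth-control wells. Amphotericin B at 0.5 µg/mL served as the 100% control.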

Candida albicans [2] = assay: Fungicidal activity against Candida albicans ATCC 90028 at 16 ug/ml after 48 hrs by M27-A3 microdilution method; format: functional
Method in brief: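 After 48 h at 35°C in M27-A3 microdilution plates (compound at 16 µg/mL), 50 µL aliquots from treated and solvent-control wells were diluted 10^4 in PBS and plated on drug-free Sabouraud dextrose agar, then incubated 48 h at 35°C. Reduction R = lg CFU/mL control − lg CFU/mL treated; R ≥ 3 defined as fungicidal.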

Candida albicans [3] = assay: Synergistic antifungal activity against Candida albicans ATCC 90028 at 80 ug/ml after 48 hrs in presence of 10 ug/ml fluconazol by checkerboard assay relative to control; format: functional
Method in brief: (§1)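 Checkerboard in C. albicans ATCC 90028, inoculum prepared per CLSI M27-A3 in RPMI. Fluconazole serially diluted 80-1.25 µg/mL across the plate against the partner compound at 80-1.25 µg/mL final. Incubated 48 h at 35°C. Metabolic activity read by XTT reduction at 475 nm (660 nm reference), given as % of the untreated growth control.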

Candida albicans [4] = assay: Synergistic antifungal activity against Candida albicans ATCC 90028 at 80 ug/ml after 48 hrs in presence of 5 ug/ml fluconazol by checkerboard assay relative to control; format: functional; method in brief: as §1
Candida albicans [5] = assay: Synergistic antifungal activity against Candida albicans ATCC 90028 at 40 ug/ml after 48 hrs in presence of 80 ug/ml fluconazol by checkerboard assay relative to control; format: functional; method in brief: as §1
Candida albicans [6] = assay: Synergistic antifungal activity against Candida albicans ATCC 90028 at 40 ug/ml after 48 hrs in presence of 1.25 ug/ml fluconazol by checkerboard assay relative to control; format: functional; method in brief: as §1
Candida albicans [7] = assay: Synergistic antifungal activity against Candida albicans ATCC 90028 at 20 ug/ml after 48 hrs in presence of 80 ug/ml fluconazol by checkerboard assay relative to control; format: functional; method in brief: as §1
Candida albicans [8] = assay: Synergistic antifungal activity against Candida albicans ATCC 90028 at 20 ug/ml after 48 hrs in presence of 5 ug/ml fluconazol by checkerboard assay relative to control; format: functional; method in brief: as §1
Candida albicans [9] = assay: Synergistic antifungal activity against Candida albicans ATCC 90028 at 20 ug/ml after 48 hrs in presence of 1.25 ug/ml fluconazol by checkerboard assay relative to control; format: functional; method in brief: as §1
Candida albicans [10] = assay: Synergistic antifungal activity against Candida albicans ATCC 90028 at 10 ug/ml after 48 hrs in presence of 80 ug/ml fluconazol by checkerboard assay relative to control; format: functional; method in brief: as §1
Candida albicans [11] = assay: Synergistic antifungal activity against Candida albicans ATCC 90028 at 10 ug/ml after 48 hrs in presence of 10 ug/ml fluconazol by checkerboard assay relative to control; format: functional; conditions: ATCC 90028, 48 h, read-out: GI
Method in brief: (§2)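 Checkerboard per M27-A3 against ATCC 90028: fluconazole at 80–1.25 µg/mL horizontally and partner compound at 80–1.25 µg/mL vertically, 100 µL yeast inoculum per well, 35°C for 48 h. After 48 h, metabolic activity was measured by XTT reduction at 475 nm (660 nm reference) relative to untreated growth control. FIC index is the sum of the FICs; <1 was defined as synergism and >1 as antagonism.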

Candida albicans [12] = assay: Synergistic antifungal activity against Candida albicans ATCC 90028 at 5 ug/ml after 48 hrs in presence of 80 ug/ml fluconazol by checkerboard assay relative to control; format: functional; method in brief: as §1
Candida albicans [13] = assay: Synergistic antifungal activity against Candida albicans ATCC 90028 at 2.5 ug/ml after 48 hrs in presence of 40 ug/ml fluconazol by checkerboard assay relative to control; format: functional
Method in brief: (§3)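 Checkerboard microdilution (M27-A3) on C. albicans ATCC 90028 in RPMI 1640: fluconazole (80-1.25 µg/mL) crossed with tetrazole (80-1.25 µg/mL final), incubated at 35°C for 48 h. Growth by OD405 at 18 and 48 h, endpoint taken as 100% inhibition. FIC index = sum of the two agents' FICs; <1 synergism, >1 antagonism.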

Candida albicans [14] = assay: Synergistic antifungal activity against Candida albicans ATCC 90028 at 2.5 ug/ml after 48 hrs in presence of 1.25 ug/ml fluconazol by checkerboard assay relative to control; format: functional; method in brief: as §3
Candida albicans [15] = assay: Synergistic antifungal activity against Candida albicans ATCC 90028 at 1.25 ug/ml after 48 hrs in presence of 20 ug/ml fluconazol by checkerboard assay relative to control; format: functional; method in brief: as §2
Candida albicans [16] = assay: Synergistic antifungal activity against Candida albicans ATCC 90028 at 1.25 ug/ml after 48 hrs in presence of 5 ug/ml fluconazol by checkerboard assay relative to control; format: functional; method in brief: as §2
Candida albicans [17] = assay: Antifungal activity against Candida albicans ATCC 90028 assessed as inhibition of metabolic activity at 5 ug/ml after 48 hrs in presence of 2.5 ug/ml fluconazol by XTT assay relative to control; format: functional; conditions: values are per cent of control
Method in brief: (§4)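 C. albicans ATCC 90028 in checkerboard: fluconazole serial dilutions (80-1.25 µg/mL) crossed with tetrazole (80-1.25 µg/mL final), M27-A3 inoculum in RPMI 1640, 35°C for 48 h. Metabolic activity measured by XTT reduction, read at 475 nm (660 nm reference). Activity expressed relative to untreated growth control absorbance.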

Candida albicans [18] = assay: Antifungal activity against Candida albicans ATCC 90028 assessed as inhibition of metabolic activity at 2.5 ug/ml after 48 hrs in presence of 2.5 ug/ml fluconazol by XTT assay relative to control; format: functional; conditions: ATCC 90028, 48 h, values are per cent of control; method in brief: as §4
Candida albicans [19] = assay: Antifungal activity against Candida albicans ATCC 90028 after 48 hrs by M27-A3 microdilution method; format: functional; conditions: ATCC 90028, 48 h
Candida albicans [20] = assay: Antifungal activity against Candida albicans ATCC 90028 assessed as metabolic activity at 20 ug/ml after 48 hrs in presence of 5 ug/ml fluconazol by XTT assay relative to control
Candida albicans [21] = assay: Antifungal activity against Candida albicans ATCC 90028 assessed as metabolic activity at 40 ug/ml after 48 hrs in presence of 40 ug/ml fluconazol by XTT assay relative to control; conditions: ATCC 90028, 48 h
Candida albicans [22] = assay: Antifungal activity against Candida albicans ATCC 90028 assessed as metabolic activity at 20 ug/ml after 48 hrs in presence of 40 ug/ml fluconazol by XTT assay relative to control

Structure (SMILES): CCOC(=O)CCn1nnc(-c2ccccc2)n1
Activity (Candida albicans [1]): 98.86% | Activity (Candida albicans [2]): 0.33 log10CFU/ml | growth inhibition (GI) (Candida albicans [3]): 99.84% | growth inhibition (GI) (Candida albicans [4]): 99.18% | growth inhibition (GI) (Candida albicans [5]): 99.58% | growth inhibition (GI) (Candida albicans [6]): 99.56% | growth inhibition (GI) (Candida albicans [7]): 99.25% | growth inhibition (GI) (Candida albicans [8]): 98.72% | growth inhibition (GI) (Candida albicans [9]): 99.79% | growth inhibition (GI) (Candida albicans [10]): 99.49% | inhibition of growth at 10 µg/mL (Candida albicans [11]): 99.4% | growth inhibition (GI) (Candida albicans [12]): 99.61% | growth inhibition (GI) (Candida albicans [13]): 99.46% | growth inhibition (GI) (Candida albicans [14]): 99.79% | growth inhibition (GI) (Candida albicans [15]): 99.65% | growth inhibition (GI) (Candida albicans [16]): 98.99% | residual activity (Candida albicans [17]): 80.73% | residual activity at 2.5 µg/mL (Candida albicans [18]): 82.6% | MIC (Candida albicans [19]): > 16 µg/mL | Metabolic activity (Candida albicans [20]): 100% | Metabolic activity at 40 µg/mL (Candida albicans [21]): 100% | Metabolic activity (Candida albicans [22]): 99.65%

Structure (SMILES): ClCCCn1nnnc1-c1ccccc1Cl
Activity (Candida albicans [1]): 99.06% | Activity (Candida albicans [2]): 0.18 log10CFU/ml | growth inhibition (GI) (Candida albicans [3]): 99.78% | growth inhibition (GI) (Candida albicans [4]): 99.27% | growth inhibition (GI) (Candida albicans [5]): 99.54% | growth inhibition (GI) (Candida albicans [6]): 99.93% | growth inhibition (GI) (Candida albicans [7]): 99.33% | growth inhibition (GI) (Candida albicans [8]): 99.02% | growth inhibition (GI) (Candida albicans [9]): 100% | growth inhibition (GI) (Candida albicans [10]): 99.43% | inhibition of growth at 10 µg/mL (Candida albicans [11]): 99.7% | growth inhibition (GI) (Candida albicans [12]): 99.34% | growth inhibition (GI) (Candida albicans [13]): 99.32% | growth inhibition (GI) (Candida albicans [14]): 100% | growth inhibition (GI) (Candida albicans [15]): 99.58% | growth inhibition (GI) (Candida albicans [16]): 98.74% | residual activity (Candida albicans [17]): 68.03% | residual activity at 2.5 µg/mL (Candida albicans [18]): 75.8% | MIC (Candida albicans [19]): > 16 µg/mL | Metabolic activity (Candida albicans [20]): 99.55% | Metabolic activity at 40 µg/mL (Candida albicans [21]): 100% | Metabolic activity (Candida albicans [22]): 82.92%

MIC (Candida albicans [19]): > 16 µg/mL
Structure (SMILES): Cc1ccc(-c2nnn(CCCN3CCOCC3)n2)cc1
Activity (Candida albicans [1]): 99.39% | Activity (Candida albicans [2]): 0.56 log10CFU/ml | growth inhibition (GI) (Candida albicans [3]): 99.8% | growth inhibition (GI) (Candida albicans [4]): 97.8% | growth inhibition (GI) (Candida albicans [5]): 99.59% | growth inhibition (GI) (Candida albicans [6]): 99.57% | growth inhibition (GI) (Candida albicans [7]): 99.26% | growth inhibition (GI) (Candida albicans [8]): 98.27% | growth inhibition (GI) (Candida albicans [9]): 98.75% | growth inhibition (GI) (Candida albicans [10]): 99.21% | inhibition of growth at 10 µg/mL (Candida albicans [11]): 99% | growth inhibition (GI) (Candida albicans [12]): 99.47% | growth inhibition (GI) (Candida albicans [13]): 98.91% | growth inhibition (GI) (Candida albicans [14]): 98.95% | growth inhibition (GI) (Candida albicans [15]): 99.46% | growth inhibition (GI) (Candida albicans [16]): 99.86% | residual activity (Candida albicans [17]): 100% | residual activity at 2.5 µg/mL (Candida albicans [18]): 100% | Metabolic activity (Candida albicans [20]): 100% | Metabolic activity at 40 µg/mL (Candida albicans [21]): 95.3% | Metabolic activity (Candida albicans [22]): 93.5%
